Data taken from paper PMC10349574 (Drug Design, Development and Therapy, 2023).
“Also recorded” adds a separate entry of the source.

Assays:
DU145 cells [1] = assay: Apoptosis assay, Annexin V-FITC/Propidium Iodide flow cytometry; format: cell-based; conditions: 24 h
Summary of the method: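 DU145 cells in six-well plates were treated 24 h at 37 °C with vehicle, test compound (3, 10, 30 μM) or silibinin reference (30 μM). Cells were harvested, washed in ice-cold PBS, stained with an Annexin V-FITC apoptosis kit and analysed by flow cytometry. Data are mean ± SD of three individual experiments.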

DU145 cells [2] = assay: Cell cycle assay, propidium iodide flow cytometry; format: cell-based; conditions: DU145, 24 h
Summary of the method: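 DU145 cells were treated 24 h after plating with increasing test compound concentrations (3, 10, 30 μM) or silibinin (30 μM), and harvested 24 h later. They were PBS-washed, fixed in ice-cold 70% ethanol for ≥24 h, rewashed in room-temperature PBS and stained with propidium iodide plus RNase-A (30 min, 37 °C). Flow cytometry followed. Data are mean ± SD of three experiments.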

[3] = cited from earlier work

Row | Structure (SMILES) | induction of apoptosis (in words) (DU145 cells [1]; DU145, 3, 10 and 30 μM) | ability to promote DU145 cell apoptosis relative to silibinin (DU145 cells [1]; DU145, same concentration of 30 μM) | effect on cell cycle (in words) (DU145 cells [2]) | Solubility in H2O [3]
1 | COc1cc(C2Oc3cc(C4Oc5cc(O)cc(O)c5C(=O)C4OC(=O)CCC(=O)O[C@H]4O[C@@H](CO)C(O)[C@@H](O)[C@@H]4O)ccc3OC2CO)ccc1O (stereo partly drawn) [Compound 15, 5,7-Dihydroxy-2-[3-(4-hydroxy-3-methoxyphenyl)-2-(hydroxymethyl)-2,3-dihydrobenzo[b][1,4]dioxin-6-yl]-4-oxochroman-3-yl [(2R,3S,4R,6S)-3,4,5-trihydroxy-6-(hydroxymethyl)tetrahydro-2H-pyran-2-yl] succinate] | induced apoptosis in DU145 cells; also recorded: markedly induced cell apoptosis in a dose-dependent manner | approximately 2 times | arrested cell cycle at G2/M phase; also recorded: blocked the tumor cells in G2/M -phase progression | 
2 | COc1cc(C2Oc3cc([C@H]4Oc5cc(O)cc(O)c5C(=O)[C@@H]4O)ccc3OC2CO)ccc1O (stereo partly shown) [Silibinin] |  |  |  | less than 0.4 mg/L
